From ChEMBL document CHEMBL1122796, “Synthesis and antihypertensive activity of 6,7-disubstituted trans-4-amino-3,4-dihydro-2,2-dimethyl-2H-1-benzopyran-3-ols” (1984)

Assays:
Format in all cases: functional
Rattus norvegicus [1] = assay: Compound was evaluated for oral antihypertensive activity in spontaneously hypertensive rats at 0.1 mg/kg peroral administration
Procedure, shortened: (§1)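 Conscious spontaneously hypertensive rats (Okamoto-derived, 14-24 weeks old, systolic BP ≥180 mmHg), usually six per compound. Dosed orally by needle into the esophagus as a solution or suspension in 1% w/v methylcellulose; doses as free base. Systolic BP measured by tail cuff, restrained at 33.5 ± 0.5 °C, each reading a mean of ≥6 recordings, predose and at 1-6 h.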

Rattus norvegicus [2] = assay: Compound was evaluated for oral antihypertensive activity in spontaneously hypertensive rats at 0.3 mg/kg peroral administration; procedure, shortened: as §1
Rattus norvegicus [3] = assay: Compound was evaluated for oral antihypertensive activity in spontaneously hypertensive rats at 10 mg/kg peroral administration; procedure, shortened: as §1
Rattus norvegicus [4] = assay: Compound was evaluated for oral antihypertensive activity in spontaneously hypertensive rats at 3 mg/kg peroral administration; procedure, shortened: as §1
Rattus norvegicus [5] = assay: Compound was evaluated for oral antihypertensive activity in spontaneously hypertensive rats at 1 mg/kg peroral administration; procedure, shortened: as §1
Rattus norvegicus [6] = assay: Compound was evaluated for antihypertensive activity in deoxy-corticosterone acetate (DOCA) treated hypertensive rats at 1 mg/kg peroral administration; conditions: route oral
Rattus norvegicus [7] = assay: Compound was evaluated for oral antihypertensive activity in spontaneously hypertensive rats at 0.01 mg/kg peroral administration; procedure, shortened: as §1
Rattus norvegicus [8] = assay: Compound was evaluated for oral antihypertensive activity in spontaneously hypertensive rats at 0.03 mg/kg peroral administration; procedure, shortened: as §1
Rattus norvegicus [9] = assay: Compound was evaluated for antihypertensive activity in deoxy-corticosterone acetate (DOCA) treated hypertensive rats at 100 mg/kg peroral administration; conditions: route oral
Rattus norvegicus [10] = assay: Compound was evaluated for oral antihypertensive activity in spontaneously hypertensive rats at 100 mg/kg peroral administration; procedure, shortened: as §1
Rattus norvegicus [11] = assay: Compound was evaluated for antihypertensive activity in deoxy-corticosterone acetate (DOCA) treated hypertensive rats at 10 mg/kg peroral administration; conditions: route oral
Rattus norvegicus [12] = assay: Compound was evaluated for antihypertensive activity in deoxy-corticosterone acetate (DOCA) treated hypertensive rats at 3 mg/kg peroral administration; conditions: route oral
Rattus norvegicus [13] = assay: Compound was evaluated for antihypertensive activity in deoxy-corticosterone acetate (DOCA) treated hypertensive rats at 0.3 mg/kg peroral administration; conditions: route oral

SMILES	Max fall in blood pressure (Rattus norvegicus [1]) [mmHg]	Max fall in blood pressure (Rattus norvegicus [2]) [mmHg]	Max fall in blood pressure (Rattus norvegicus [3]) [mmHg]	Max fall in blood pressure (Rattus norvegicus [5]) [mmHg]	Max fall in blood pressure (Rattus norvegicus [6]) [mmHg]	also measured
CC(=O)Nc1cc2c(cc1[N+](=O)[O-])[C@@H](N1CCCCC1)[C@H](O)C(C)(C)O2	78	108				
CC(=O)Nc1cc2c(cc1[N+](=O)[O-])OC(C)(C)[C@@H](O)[C@@H]2N1CCCC1			99			Max fall in blood pressure (Rattus norvegicus [4]): 25 mmHg
CC(=O)Nc1cc2c(cc1[N+](=O)[O-])OC(C)(C)[C@@H](O)[C@@H]2N1CCCCC1			89			Max fall in blood pressure (Rattus norvegicus [4]): 44 mmHg
CC1(C)Oc2cc([N+](=O)[O-])c(N)cc2[C@@H](N2CCCCC2)[C@@H]1O		42		67		
CC1(C)Oc2ccc([N+](=O)[O-])cc2C(N2CCCC2)[C@@H]1O.Cl (some centres not stated)		32		52	52	
CC1(C)Oc2cc(N)c([N+](=O)[O-])cc2[C@@H](N2CCCCC2)[C@@H]1O	110	111				Max fall in blood pressure (Rattus norvegicus [7]): 14 mmHg; Max fall in blood pressure (Rattus norvegicus [8]): 71 mmHg
CC(=O)Nc1cc2c(cc1C#N)[C@@H](N1CCCC1)[C@H](O)C(C)(C)O2	36	149				
CC(=O)Nc1ccc2c(c1)C(N1CCCCC1)[C@H](O)C(C)(C)O2.Cl (some centres not stated)			19			Max fall in blood pressure (Rattus norvegicus [9]): 4 mmHg; Max fall in blood pressure (Rattus norvegicus [10]): 42 mmHg; Max fall in blood pressure (Rattus norvegicus [11]): 6 mmHg
CC1(C)Oc2ccc(C(N)=O)cc2C(N2CCCCC2)[C@@H]1O.Cl (some centres not stated)			109	24	9	Max fall in blood pressure (Rattus norvegicus [4]): 76 mmHg
Cl.NNc1nncc2ccccc12 [HYDRALAZINE HYDROCHLORIDE]			89	42	32	Max fall in blood pressure (Rattus norvegicus [4]): 51 mmHg; Max fall in blood pressure (Rattus norvegicus [12]): 65 mmHg; Max fall in blood pressure (Rattus norvegicus [11]): 113 mmHg
CC1(C)Oc2cc(N)c(C#N)cc2[C@@H](N2CCCC2)[C@@H]1O	54	115				Max fall in blood pressure (Rattus norvegicus [8]): 40 mmHg
CC1(C)Oc2cc([N+](=O)[O-])ccc2C(N2CCCC2)[C@@H]1O.Cl (some centres not stated)		17		83	44	Max fall in blood pressure (Rattus norvegicus [12]): 90 mmHg
CC1(C)Oc2cc([N+](=O)[O-])c(N)cc2[C@@H](N2CCCC2)[C@@H]1O	22	83		71		
CC1(C)Oc2cc(N)c([N+](=O)[O-])cc2[C@@H](N2CCCC2)[C@@H]1O	122					Max fall in blood pressure (Rattus norvegicus [8]): 47 mmHg
COC(=O)C1=C(C)NC(C)=C(C(=O)OC)C1c1ccccc1[N+](=O)[O-] [NIFEDIPINE]		13		30	33	Max fall in blood pressure (Rattus norvegicus [13]): 20 mmHg; Max fall in blood pressure (Rattus norvegicus [4]): 62 mmHg; Max fall in blood pressure (Rattus norvegicus [12]): 51 mmHg
CC(=O)Nc1cc2c(cc1C(N)=O)[C@@H](N1CCCCC1)[C@H](O)C(C)(C)O2		34		50		
CC1(C)Oc2ccc(N)cc2C(N2CCCC2)[C@@H]1O.CS(=O)(=O)O (some centres not stated)			-10		6	
CC1(C)Oc2ccc(C#N)cc2C(N2CCCC2)[C@@H]1O.CS(=O)(=O)O (some centres not stated)		41		61	43	Max fall in blood pressure (Rattus norvegicus [13]): 15 mmHg
